# From ChEMBL document CHEMBL4396957, “Potent bicyclic inhibitors of malarial cGMP-dependent protein kinase: approaches to combining improvements in cell potency, selectivity and structural novelty” (Bioorg Med Chem Lett, 2019)
# Calls of active or inactive are those of the source. The rule behind the calls is not given here.
# Assays:
# [1] = target: Maternal embryonic leucine zipper kinase (Homo sapiens) (UniProt Q14680); assay: Inhibition of human MELK at 1 uM relative to control
# [2] = target: Receptor-interacting serine/threonine-protein kinase 2 (Homo sapiens) (UniProt O43353); assay: Inhibition of human RIPK2 at 1 uM relative to control
# [3] = target: T1, cGMP-dependent protein kinase 1 (Homo sapiens) (UniProt Q13976); assay: Inhibition of recombinant human N-terminal His6-tagged full length PKG1alpha expressed in baculovirus infected Sf21 insect cells upto 1 uM relative to control
# T1 sequence (whole entry): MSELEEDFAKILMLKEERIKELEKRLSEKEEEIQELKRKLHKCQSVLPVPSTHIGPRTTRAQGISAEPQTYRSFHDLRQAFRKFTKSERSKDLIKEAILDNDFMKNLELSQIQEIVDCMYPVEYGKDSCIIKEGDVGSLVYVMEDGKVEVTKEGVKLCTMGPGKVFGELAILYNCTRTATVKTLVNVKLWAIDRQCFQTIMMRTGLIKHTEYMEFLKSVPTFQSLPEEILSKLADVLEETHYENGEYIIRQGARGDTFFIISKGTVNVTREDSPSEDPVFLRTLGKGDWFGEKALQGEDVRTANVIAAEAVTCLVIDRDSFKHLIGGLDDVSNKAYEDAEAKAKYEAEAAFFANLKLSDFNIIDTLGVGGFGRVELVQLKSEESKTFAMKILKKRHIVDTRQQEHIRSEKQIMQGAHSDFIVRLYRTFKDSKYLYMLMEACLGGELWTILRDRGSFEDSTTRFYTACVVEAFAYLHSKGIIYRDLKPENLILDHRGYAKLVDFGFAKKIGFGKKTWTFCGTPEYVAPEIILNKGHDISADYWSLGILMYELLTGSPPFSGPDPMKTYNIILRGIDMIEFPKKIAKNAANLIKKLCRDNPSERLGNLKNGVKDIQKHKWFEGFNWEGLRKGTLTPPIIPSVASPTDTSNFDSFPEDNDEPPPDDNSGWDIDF
# [4] = target: T1, cGMP-dependent protein kinase 1 (Homo sapiens); assay: Inhibition of recombinant human N-terminal His6-tagged full length PKG1beta expressed in baculovirus infected Sf21 insect cells upto 1 uM relative to control
# [5] = tested on: HepG2; assay: Cytotoxicity against human HepG2 cells assessed as reduction cell viability incubated for 48 hrs by CellTiter-Glo luminescent cell viability assay; assay type: cell-based; details: hepg2, 48 h
# Summary of the method: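 HepG2 human liver-derived cells exposed to compound for 48 h in an in vitro viability assay. […]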
# Receptor-interacting serine/threonine-protein kinase 2 (Homo sapiens), sequence (O43353 whole entry): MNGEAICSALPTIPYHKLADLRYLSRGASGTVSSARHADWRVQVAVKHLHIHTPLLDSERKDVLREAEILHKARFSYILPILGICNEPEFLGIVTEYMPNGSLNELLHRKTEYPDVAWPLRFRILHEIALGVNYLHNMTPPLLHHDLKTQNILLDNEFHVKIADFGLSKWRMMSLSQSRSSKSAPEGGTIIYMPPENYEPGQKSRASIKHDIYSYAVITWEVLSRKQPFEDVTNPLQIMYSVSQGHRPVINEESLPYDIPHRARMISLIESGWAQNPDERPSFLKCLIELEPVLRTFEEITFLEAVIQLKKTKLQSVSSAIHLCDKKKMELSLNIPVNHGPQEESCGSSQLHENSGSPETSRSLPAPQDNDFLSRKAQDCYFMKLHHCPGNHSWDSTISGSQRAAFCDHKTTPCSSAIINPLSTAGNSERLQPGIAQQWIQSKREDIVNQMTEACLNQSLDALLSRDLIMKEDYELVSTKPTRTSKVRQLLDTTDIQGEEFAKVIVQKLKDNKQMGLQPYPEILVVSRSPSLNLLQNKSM
# Maternal embryonic leucine zipper kinase (Homo sapiens), sequence (Q14680 whole entry, looked up): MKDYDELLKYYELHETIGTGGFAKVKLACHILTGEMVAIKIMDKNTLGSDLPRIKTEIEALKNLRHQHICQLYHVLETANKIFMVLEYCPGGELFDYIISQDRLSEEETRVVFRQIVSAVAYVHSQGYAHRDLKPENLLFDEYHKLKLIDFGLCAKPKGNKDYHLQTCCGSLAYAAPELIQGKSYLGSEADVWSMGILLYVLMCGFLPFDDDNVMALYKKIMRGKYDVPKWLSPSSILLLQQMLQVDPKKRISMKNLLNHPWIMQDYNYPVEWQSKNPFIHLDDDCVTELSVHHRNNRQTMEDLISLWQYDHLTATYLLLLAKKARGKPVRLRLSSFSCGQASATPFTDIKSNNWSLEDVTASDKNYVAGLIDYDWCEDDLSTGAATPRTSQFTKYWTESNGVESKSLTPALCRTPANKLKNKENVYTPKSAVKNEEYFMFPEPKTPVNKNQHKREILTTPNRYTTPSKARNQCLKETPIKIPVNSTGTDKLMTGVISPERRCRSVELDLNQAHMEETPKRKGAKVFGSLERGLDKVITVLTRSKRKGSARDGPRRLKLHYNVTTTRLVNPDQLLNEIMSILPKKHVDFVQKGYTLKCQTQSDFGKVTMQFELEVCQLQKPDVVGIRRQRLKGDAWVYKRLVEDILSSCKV
Structure (SMILES),inhibition [1],inhibition [2],inhibition [3],inhibition [4],Activity [5]
CN(C)Cc1ccn2c(-c3ccnc(N)n3)c(-c3ccc(F)cc3)nc2c1,> 90%,50 to 90%,inactive,inactive,–
CN1CCN(c2ccn3c(-c4ccnc(N)n4)c(-c4ccc(F)cc4)nc3c2)CC1,–,–,–,–,Non-Toxic
CN1CCN(c2ccc3nc(-c4ccc(F)cc4)c(-c4ccnc(N)n4)n3c2)CC1,–,–,–,–,Toxic
CNc1nccc(-c2c(-c3ccc(F)cc3)nc3cc(NCCN(C)C)ccn23)n1,50 to 90%,50 to 90%,inactive,inactive,–
CN(C)Cc1ccn2c(-c3ccnc(Nc4ccc(N5CCNCC5)cc4)n3)c(C3CC3)nc2c1,> 90%,50 to 90%,–,–,–
